Experimental data taken from ChEMBL document CHEMBL5678805, “Intermittent administration of MEK inhibitor GDC-0973 plus PI3K inhibitor GDC-0941 triggers robust apoptosis and tumor growth inhibition” (Cancer Res, 2012).
The source made the active and inactive calls. No cut-off for these calls is given here.

Key:
Aurora kinase A = Aurora kinase A (Homo sapiens, UniProt O14965); assay: Inhibition of AuroraA (unknown origin)
[1] = target: Receptor tyrosine-protein kinase erbB-2 (Homo sapiens, UniProt P04626); assay: Inhibition of ErbB2 (unknown origin)
[2] = target: Homeodomain-interacting protein kinase 1 (Homo sapiens, UniProt Q86Z02); assay: Inhibition of HIPK1 (unknown origin)
[3] = target: Insulin-like growth factor 1 receptor (Homo sapiens, UniProt P08069); assay: Inhibition of IGF1R (unknown origin)
[4] = target: Inhibitor of nuclear factor kappa-B kinase subunit alpha (Homo sapiens, UniProt O15111); assay: Inhibition of IKKa (unknown origin)
[5] = target: Tyrosine-protein kinase JAK2 (Homo sapiens, UniProt O60674); assay: Inhibition of JAK2 (unknown origin)
[6] = target: Serine/threonine-protein kinase 10 (Homo sapiens, UniProt O94804); assay: Inhibition of LOK (unknown origin)
[7] = target: MAP kinase-activated protein kinase 2 (Homo sapiens, UniProt P49137); assay: Inhibition of MAPKAP2 (unknown origin)
[8] = target: Serine/threonine-protein kinase Nek7 (Homo sapiens, UniProt Q8TDX7); assay: Inhibition of NEK7 (unknown origin)
[9] = target: PAS domain-containing serine/threonine-protein kinase (Homo sapiens, UniProt Q96RG2); assay: Inhibition of PASK (unknown origin)
[10] = target: Platelet-derived growth factor receptor beta (Homo sapiens, UniProt P09619); assay: Inhibition of PDGFR beta (unknown origin)
[11] = Inhibition of PKA (unknown origin); parameters: species or system Homo sapiens
[12] = target: Serine/threonine-protein kinase D2 (Homo sapiens, UniProt Q9BZL6); assay: Inhibition of PKD2 (unknown origin)
[13] = target: Testis-specific serine/threonine-protein kinase 1 (Homo sapiens, UniProt Q9BXA7); assay: Inhibition of TSSK1 (unknown origin)
[14] = target: Serine/threonine-protein kinase WNK2 (Homo sapiens, UniProt Q9Y3S1); assay: Inhibition of WNK2 (unknown origin)
[15] = Antitumor activity against human LS174T-HM7 cells xenografted in mouse assessed as tumor growth inhibition at 10 mg/kg, po; format: functional; conditions: read-out: TGI
In short: (§1)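 Single-agent dose ranging in human tumor xenograft mice at 2.5, 5 or 10 mg/kg oral. Tumor volume was measured by caliper as (L×W×W)/2. %TGI = 100×[1 − AUC(treatment/d)/AUC(vehicle/d)] from the fitted growth curve per dose group, relative to vehicle.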

LoVo = assay: Antitumor activity against human LoVo cells harboring KRAS G13D/CDKN2A P48L/FBXW7 R505C/MSH2/SMO G16_L17insLL/A324T/NF1 R1276Q/Y1607fs17/APC1114 mutant xenografted in mouse assessed as tumor growth inhibition at 10 mg/kg, po; format: functional; conditions: read-out: TGI; in short: as §1
537-mel [16] = assay: Antitumor activity against human 537-mel cells harboring PTEN null mutation xenografted in mouse assessed as tumor growth inhibition at 2.5 mg/kg, po; format: functional; conditions: read-out: TGI
In short: (§2)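 Mice carrying human tumor xenografts dosed orally once daily for 21 consecutive days. Tumor volume measured by calipers as (L×W×W)/2. %TGI = 100×[1 − AUC(treatment/day)/AUC(vehicle/day)], using the area under the fitted growth curve relative to vehicle.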

537-mel [17] = assay: Antitumor activity against human 537-mel cells harboring PTEN null mutation xenografted in mouse assessed as tumor growth inhibition at 10 mg/kg, po; format: functional; conditions: read-out: TGI; in short: as §2
A2058 [18] = assay: Antitumor activity against human A2058 cells harboring BRAF V600E/PTEN L112Q/V175/TP53 V274F mutant xenografted in mouse assessed as tumor growth inhibition at 5 mg/kg, po; format: functional; conditions: read-out: TGI; in short: as §2
[19] = Antitumor activity against human A2058-X1 cells harboring BRAF V600E/PTEN L112Q/V175/TP53 V274F mutant xenografted in mouse assessed as tumor growth inhibition at 2.5 mg/kg, po; format: functional; conditions: A2058-X1, read-out: TGI; in short: as §1
NCI-H520 = assay: Antitumor activity against human NCI-H520 cells harboring TP53 W146 and CDKN2A G G45 mutant xenografted in mouse assessed as tumor growth inhibition at 5 mg/kg, po; format: functional; conditions: read-out: TGI
In short: (§3)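 Human tumor xenografts in mice were dosed orally at the indicated mg/kg. Tumor volume was measured with calipers as (L×W×W)/2. %TGI = 100 × [1 − (AUC treatment/d)/(AUC vehicle/d)], using the area under the fitted tumor-growth curve per day for each dose group relative to vehicle.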

SK-OV-3 = assay: Antitumor activity against human SK-OV-3 cells harboring FBXW7 R505L and CDKN2A mutant xenografted in mouse assessed as tumor growth inhibition at 10 mg/kg, po; format: functional; conditions: read-out: TGI; in short: as §3
A2058 [20] = assay: Inhibition of PI3K/MEK signaling pathway in human A2058 cells assessed as decrease in AKT phosphorylation by incubated for 24 hrs by Western blot analysis; format: cell-based
A2058 [21] = assay: Antitumor activity against human A2058 cells xenografted in mouse assessed as tumor growth inhibition at 15 mg/kg, po administered every third day for 21 days; format: functional; conditions: A2058, 504 h, time 21 day, read-out: TGI
In short: (§4)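 Human tumor xenografts in mice. Drugs given orally, as single agents or combined with the PI3K inhibitor. Schedules were daily (QD) or every third day (Q3D) over 21 days. Tumor volume was measured by caliper as (L×W×W)/2. %TGI = 100×[1 − AUC(treatment/d)/AUC(vehicle/d)] from fitted growth curves, with group means. Tumor lysates were immunoblotted for pS6.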

DLD-1 [22] = assay: Antitumor activity against human DLD-1 cells xenografted in mouse assessed as tumor growth inhibition at 10 mg/kg, po administered every third day for 21 days; format: functional; conditions: DLD-1, 504 h, time 21 day, read-out: TGI; in short: as §4
[23] = Antitumor activity against human A375.X1 cells xenografted in mouse assessed as tumor growth inhibition at 15 mg/kg, po administered every third day for 21 days; format: functional; conditions: A375.X1, 504 h, time 21 day, read-out: TGI; in short: as §4
DLD-1 [24] = assay: Antitumor activity against human DLD-1 cells xenografted in mouse assessed as tumor growth inhibition at 15 mg/kg, po administered once a day for 21 days in presence of 4-(2-(1H-indazol-4-yl)-6-((4-(methylsulfonyl)piperazin-1-yl)methyl)thieno[3,2-d]pyrimidin-4-yl)morpholine; format: functional; conditions: DLD-1, 504 h, time 21 day, read-out: TGI; in short: as §4
A2058 [25] = assay: Antitumor activity against human A2058 cells harboring BRAF V600E/PTEN deletion mutant xenografted in mouse assessed as decrease in cyclin D1 level at 15 mg/kg, po administered every third day for 21 days and measured after 8 hrs post dose in presence of 4-(2-(1H-indazol-4-yl)-6-((4-(methylsulfonyl)piperazin-1-yl)methyl)thieno[3,2-d]pyrimidin-4-yl)morpholine by Western blot analysis; format: functional, organism-based; conditions: time 512.0 hrs
A2058 [26] = assay: (§5) Antitumor activity against human A2058 cells harboring BRAF V600E/PTEN deletion mutant xenografted in mouse assessed as suppression of ERK phosphorylation at 15 mg/kg, po administered every third day for 21 days and measured after 72 hrs post dose by Western blot analysis; format: functional, organism-based; conditions: time 576.0 hrs
A2058 [27] = assay: as §5, with “AKT” for “ERK”, “dose in presence of 4-(2-(1H-indazol-4-yl)-6-((4-(methylsulfonyl)piperazin-1-yl)methyl)thieno[3,2-d]pyrimidin-4-yl)morpholine” for “dose”; format: functional, organism-based; conditions: time 576.0 hrs

Chain of MAP kinase-activated protein kinase 2 (P49137 whole entry): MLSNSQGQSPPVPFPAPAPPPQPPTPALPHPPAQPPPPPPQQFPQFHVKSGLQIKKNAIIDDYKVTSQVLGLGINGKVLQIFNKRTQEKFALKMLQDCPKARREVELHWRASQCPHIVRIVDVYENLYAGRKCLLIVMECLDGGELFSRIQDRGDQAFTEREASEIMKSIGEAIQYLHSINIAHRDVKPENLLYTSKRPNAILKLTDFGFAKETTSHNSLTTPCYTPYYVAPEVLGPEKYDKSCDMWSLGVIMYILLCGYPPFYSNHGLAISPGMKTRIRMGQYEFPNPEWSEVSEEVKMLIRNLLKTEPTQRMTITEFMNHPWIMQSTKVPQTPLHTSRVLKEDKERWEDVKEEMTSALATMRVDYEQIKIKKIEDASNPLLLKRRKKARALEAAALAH
Chain of Serine/threonine-protein kinase Nek7 (Q8TDX7 whole entry, the tested form may be a part): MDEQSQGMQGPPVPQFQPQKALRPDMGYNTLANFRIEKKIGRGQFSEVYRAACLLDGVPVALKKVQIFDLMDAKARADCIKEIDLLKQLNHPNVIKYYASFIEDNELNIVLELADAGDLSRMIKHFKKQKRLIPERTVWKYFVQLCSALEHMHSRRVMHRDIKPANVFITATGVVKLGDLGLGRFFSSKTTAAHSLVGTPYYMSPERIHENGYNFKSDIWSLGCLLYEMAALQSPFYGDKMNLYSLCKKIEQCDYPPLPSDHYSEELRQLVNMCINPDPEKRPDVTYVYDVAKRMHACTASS
Chain of Aurora kinase A (O14965 whole entry): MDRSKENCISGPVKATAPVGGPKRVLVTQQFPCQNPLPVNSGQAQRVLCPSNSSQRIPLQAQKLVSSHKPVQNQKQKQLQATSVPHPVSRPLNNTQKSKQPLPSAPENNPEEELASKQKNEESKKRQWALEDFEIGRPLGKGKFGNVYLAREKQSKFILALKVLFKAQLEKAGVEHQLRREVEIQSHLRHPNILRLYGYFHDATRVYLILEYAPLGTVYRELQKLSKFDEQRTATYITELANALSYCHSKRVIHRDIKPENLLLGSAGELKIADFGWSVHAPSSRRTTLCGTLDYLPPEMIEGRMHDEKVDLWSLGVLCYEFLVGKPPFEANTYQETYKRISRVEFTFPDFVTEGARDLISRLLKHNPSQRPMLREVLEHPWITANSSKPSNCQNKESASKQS
Chain of Receptor tyrosine-protein kinase erbB-2 (P04626 whole entry): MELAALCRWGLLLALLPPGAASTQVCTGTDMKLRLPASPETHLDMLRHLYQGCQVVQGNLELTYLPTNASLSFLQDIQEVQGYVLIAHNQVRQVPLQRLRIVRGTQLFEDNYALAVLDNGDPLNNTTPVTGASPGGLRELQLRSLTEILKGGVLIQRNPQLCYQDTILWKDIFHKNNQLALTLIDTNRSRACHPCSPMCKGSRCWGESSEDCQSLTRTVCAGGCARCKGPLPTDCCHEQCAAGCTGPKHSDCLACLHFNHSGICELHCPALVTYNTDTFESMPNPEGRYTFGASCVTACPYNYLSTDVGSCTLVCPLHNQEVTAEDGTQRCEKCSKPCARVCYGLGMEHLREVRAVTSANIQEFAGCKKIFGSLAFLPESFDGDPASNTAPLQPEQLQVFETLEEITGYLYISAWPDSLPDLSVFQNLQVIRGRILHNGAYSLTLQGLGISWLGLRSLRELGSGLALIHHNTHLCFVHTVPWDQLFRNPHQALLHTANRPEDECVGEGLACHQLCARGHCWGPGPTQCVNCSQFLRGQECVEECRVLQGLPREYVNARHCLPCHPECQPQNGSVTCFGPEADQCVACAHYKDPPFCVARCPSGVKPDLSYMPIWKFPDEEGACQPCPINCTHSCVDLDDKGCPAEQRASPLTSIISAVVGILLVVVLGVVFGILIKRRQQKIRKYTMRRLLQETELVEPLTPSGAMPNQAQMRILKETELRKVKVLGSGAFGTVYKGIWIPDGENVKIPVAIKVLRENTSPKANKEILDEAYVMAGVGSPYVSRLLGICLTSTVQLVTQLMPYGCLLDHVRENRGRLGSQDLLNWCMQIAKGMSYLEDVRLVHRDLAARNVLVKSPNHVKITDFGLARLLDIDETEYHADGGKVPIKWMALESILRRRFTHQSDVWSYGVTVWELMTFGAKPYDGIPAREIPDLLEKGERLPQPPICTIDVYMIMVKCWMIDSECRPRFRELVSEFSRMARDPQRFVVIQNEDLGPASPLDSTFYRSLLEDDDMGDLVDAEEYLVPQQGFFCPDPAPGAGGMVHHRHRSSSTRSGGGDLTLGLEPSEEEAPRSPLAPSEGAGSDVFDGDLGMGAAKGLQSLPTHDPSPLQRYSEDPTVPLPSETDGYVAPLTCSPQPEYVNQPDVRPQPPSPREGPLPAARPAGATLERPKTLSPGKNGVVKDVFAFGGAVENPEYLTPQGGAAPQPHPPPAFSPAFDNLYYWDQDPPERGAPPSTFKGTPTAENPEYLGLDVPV
Chain of Platelet-derived growth factor receptor beta (P09619 whole entry): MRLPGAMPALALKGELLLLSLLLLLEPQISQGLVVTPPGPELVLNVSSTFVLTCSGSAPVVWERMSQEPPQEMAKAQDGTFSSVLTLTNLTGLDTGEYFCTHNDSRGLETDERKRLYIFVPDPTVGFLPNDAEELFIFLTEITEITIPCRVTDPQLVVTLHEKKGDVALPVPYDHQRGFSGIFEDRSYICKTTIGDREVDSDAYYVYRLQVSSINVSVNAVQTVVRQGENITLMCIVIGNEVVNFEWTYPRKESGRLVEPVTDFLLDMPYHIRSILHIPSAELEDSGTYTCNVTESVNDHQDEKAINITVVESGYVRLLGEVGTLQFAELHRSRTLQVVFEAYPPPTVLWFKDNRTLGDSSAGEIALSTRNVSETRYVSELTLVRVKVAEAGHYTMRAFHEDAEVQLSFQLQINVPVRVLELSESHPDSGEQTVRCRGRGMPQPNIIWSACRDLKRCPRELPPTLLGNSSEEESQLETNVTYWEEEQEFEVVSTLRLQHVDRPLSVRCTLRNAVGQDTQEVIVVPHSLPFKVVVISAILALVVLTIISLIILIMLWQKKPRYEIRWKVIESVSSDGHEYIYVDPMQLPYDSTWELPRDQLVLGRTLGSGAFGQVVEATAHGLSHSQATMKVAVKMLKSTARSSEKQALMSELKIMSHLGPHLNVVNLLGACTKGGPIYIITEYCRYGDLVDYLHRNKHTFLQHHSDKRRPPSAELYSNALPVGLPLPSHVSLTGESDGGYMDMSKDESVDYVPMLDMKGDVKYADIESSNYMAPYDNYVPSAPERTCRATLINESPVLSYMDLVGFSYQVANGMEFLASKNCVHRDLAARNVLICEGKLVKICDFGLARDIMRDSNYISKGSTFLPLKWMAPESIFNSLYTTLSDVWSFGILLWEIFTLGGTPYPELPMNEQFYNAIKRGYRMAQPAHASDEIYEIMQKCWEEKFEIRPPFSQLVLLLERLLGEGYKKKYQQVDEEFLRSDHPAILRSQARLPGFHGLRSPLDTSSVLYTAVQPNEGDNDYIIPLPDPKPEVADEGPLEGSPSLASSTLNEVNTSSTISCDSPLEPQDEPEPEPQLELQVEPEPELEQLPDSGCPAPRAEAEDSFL
Chain of Serine/threonine-protein kinase D2 (Q9BZL6 whole entry): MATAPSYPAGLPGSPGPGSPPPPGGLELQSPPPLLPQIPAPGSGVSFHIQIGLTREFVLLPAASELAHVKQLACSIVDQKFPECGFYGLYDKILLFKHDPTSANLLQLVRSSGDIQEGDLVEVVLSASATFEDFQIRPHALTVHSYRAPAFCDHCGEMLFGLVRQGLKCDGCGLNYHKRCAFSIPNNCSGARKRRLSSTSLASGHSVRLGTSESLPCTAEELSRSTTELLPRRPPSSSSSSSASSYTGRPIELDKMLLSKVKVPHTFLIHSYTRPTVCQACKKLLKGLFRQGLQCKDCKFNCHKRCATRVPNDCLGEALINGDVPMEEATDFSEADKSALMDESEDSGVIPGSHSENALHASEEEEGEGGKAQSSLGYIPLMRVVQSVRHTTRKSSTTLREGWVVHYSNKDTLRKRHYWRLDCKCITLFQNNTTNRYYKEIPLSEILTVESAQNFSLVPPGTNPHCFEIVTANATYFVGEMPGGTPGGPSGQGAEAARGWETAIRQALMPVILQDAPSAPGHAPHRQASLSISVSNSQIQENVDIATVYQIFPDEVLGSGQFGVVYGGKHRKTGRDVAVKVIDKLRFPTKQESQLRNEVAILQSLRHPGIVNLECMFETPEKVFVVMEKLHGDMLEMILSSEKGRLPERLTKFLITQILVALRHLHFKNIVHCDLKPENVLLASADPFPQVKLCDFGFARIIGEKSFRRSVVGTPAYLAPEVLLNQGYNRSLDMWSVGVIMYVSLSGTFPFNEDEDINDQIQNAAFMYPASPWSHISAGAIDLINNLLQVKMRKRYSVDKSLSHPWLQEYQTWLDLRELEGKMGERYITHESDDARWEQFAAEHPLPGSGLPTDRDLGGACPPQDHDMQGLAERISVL
Chain of Testis-specific serine/threonine-protein kinase 1 (Q9BXA7 whole entry): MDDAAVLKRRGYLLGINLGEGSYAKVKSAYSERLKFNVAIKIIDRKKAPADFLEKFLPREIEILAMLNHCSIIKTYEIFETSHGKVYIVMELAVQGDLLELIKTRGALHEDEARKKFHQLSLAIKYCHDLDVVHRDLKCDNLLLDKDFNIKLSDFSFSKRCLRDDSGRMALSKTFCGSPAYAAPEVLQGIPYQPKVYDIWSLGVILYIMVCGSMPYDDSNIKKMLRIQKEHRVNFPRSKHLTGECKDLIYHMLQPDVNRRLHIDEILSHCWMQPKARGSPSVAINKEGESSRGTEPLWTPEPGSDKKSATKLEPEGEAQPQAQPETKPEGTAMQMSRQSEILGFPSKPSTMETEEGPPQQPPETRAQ

IC50 (Aurora kinase A): > 10 µM
IC50 [1]: > 10 µM
IC50 [2]: > 10 µM
IC50 [3]: > 10 µM
IC50 [4]: > 10 µM
IC50 [5]: > 10 µM
IC50 [6]: > 10 µM
IC50 [7]: > 10 µM
IC50 [8]: > 10 µM
IC50 [9]: > 10 µM
IC50 [10]: > 10 µM
IC50 [11]: > 10 µM
IC50 [12]: > 10 µM
IC50 [13]: > 10 µM
IC50 [14]: > 10 µM
SMILES: O=C(c1ccc(F)c(F)c1Nc1ccc(I)cc1F)N1CC(O)([C@@H]2CCCCN2)C1 [COBIMETINIB]
inhibition in vivo at 10 mg/kg [15]: 37%
inhibition in vivo at 10 mg/kg (LoVo): 98%
inhibition in vivo at 2.5 mg/kg (537-mel [16]): 69%
inhibition in vivo at 10 mg/kg (537-mel [17]): 96%
inhibition in vivo at 5 mg/kg (A2058 [18]): 12.7%
inhibition in vivo at 2.5 mg/kg [19]: 36%
inhibition in vivo at 5 mg/kg (NCI-H520): 26%
inhibition in vivo at 10 mg/kg (SK-OV-3): 63%
inhibition (A2058 [20]): Active
inhibition in vivo at 15 mg/kg (A2058 [21]): 41%
inhibition in vivo at 10 mg/kg (DLD-1 [22]): 18%
inhibition in vivo at 15 mg/kg [23]: 75%
inhibition in vivo at 15 mg/kg (DLD-1 [24]): 69%
Activity (A2058 [25]): Active
Activity (A2058 [26]): Active
Activity (A2058 [27]): Active
